The target of one test is T1, Renin (Homo sapiens, UniProt P00797).
T1 sequence (P00797 whole entry): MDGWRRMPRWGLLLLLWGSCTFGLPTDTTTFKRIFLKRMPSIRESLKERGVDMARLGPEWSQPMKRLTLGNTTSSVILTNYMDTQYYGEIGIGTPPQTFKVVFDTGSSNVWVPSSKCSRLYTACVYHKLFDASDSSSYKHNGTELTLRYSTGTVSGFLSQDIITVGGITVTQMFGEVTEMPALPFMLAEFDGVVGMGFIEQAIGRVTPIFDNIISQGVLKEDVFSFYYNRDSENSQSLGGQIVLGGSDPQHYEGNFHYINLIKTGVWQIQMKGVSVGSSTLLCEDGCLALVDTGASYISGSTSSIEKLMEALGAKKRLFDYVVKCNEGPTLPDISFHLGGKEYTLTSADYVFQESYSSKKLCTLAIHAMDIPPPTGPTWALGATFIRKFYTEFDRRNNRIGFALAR
Nature of the test: Inhibition of human plasma renin. Type of test: cell-free.

Test [1] relates to Rhesus monkey. The test is described as follows: In vivo effect on heart rate(peak deltaHR) in sodium deficient rhesus monkeys after iv administration (dose 0.1 mg/kg). Type of test: functional, Cercopithecidae. The method in brief:
(§1)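 Conscious male and female rhesus monkeys (N = 2) with chronic arterial access ports for direct MAP and heart-rate monitoring, and venous catheters for dosing. Animals were kept on a low-sodium diet, given furosemide the evening before, and fasted 18 h before and during the study. Compound was given iv in 0.05% acetic acid/5% dextrose/H2O, 20 min after a vehicle control dose. Peak changes were averaged, and the hypotensive half-life was read from time plots.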

The target of test [2] is T2, Renin (Homo sapiens) (UniProt P00797).
T2 sequence (whole entry): T1 sequence (P00797 whole entry)
Nature of the test: In vivo inhibition of plasma renin activity in sodium deficient rhesus monkeys after iv administration (dose 0.1 mg/kg, determined at peak deltaMAP). The arrangement: dose 0.1 mg/kg. Type of test: functional, organism-based. The conditions noted are these: Cercopithecidae, target entry is the homologue from another species, at 0.1 mg/kg. Summed up: (§2)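 Sodium-deficient rhesus monkeys (N = 2) were kept on a low-sodium diet, given furosemide the evening before, and fasted 18 h. Compound was given iv through a venous catheter in 0.05% acetic acid/5% dextrose/H2O, 20 min after vehicle. Blood was drawn periodically via an arterial access port for plasma renin activity. Percent inhibition was taken at peak ΔMAP.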

In test [3] the test system is Rhesus monkey. The test is described as follows: In vivo effect on mean arterial pressure(peak deltaMAP) in sodium deficient rhesus monkeys after iv administration (dose 0.1 mg/kg). Type of test: functional, Cercopithecidae, Artery. The method in brief: as §1
Test [4] has as its system Rhesus monkey. Nature of the test: Half life of hypotensive effect in sodium deficient rhesus monkeys after iv administration (dose 0.1 mg/kg). Also on record: dose 0.1 mg/kg. The following applies: Cercopithecidae. Type of test: functional, organism-based. Summed up:
as §1

Test [5] relates to Rhesus monkey. Nature of the test: In vivo effect on mean arterial pressure(peak deltaMAP) in sodium deficient rhesus monkeys after iv administration (dose 0.34 mg/kg). Type of test: functional, Cercopithecidae, Artery.
Test [6] has as its system Rhesus monkey. The test is described as follows: In vivo effect on heart rate(peak deltaHR) in sodium deficient rhesus monkeys after iv administration (dose 0.34 mg/kg). Type of test: functional, Cercopithecidae.
Test [7] deals with Rhesus monkey. Nature of the test: Half life of hypotensive effect in sodium deficient rhesus monkeys after iv administration (dose 0.34 mg/kg). Type of test: functional, organism-based. The arrangement: dose 0.34 mg/kg. The conditions noted are these: Cercopithecidae.
In test [8] the target is T2, Renin (Homo sapiens). Nature of the test: In vivo inhibition of plasma renin activity in sodium deficient rhesus monkeys after iv administration (dose 0.34 mg/kg, determined at peak deltaMAP). Type of test: functional, organism-based. The conditions noted are these: Cercopithecidae, target entry is the homologue from another species, at 0.34 mg/kg. Also on record: dose 0.34 mg/kg.

Test [9] has as its system Rhesus monkey. The test is described as follows: In vivo effect on heart rate(peak deltaHR) in sodium deficient rhesus monkeys after iv administration (dose 0.43 mg/kg). Type of test: functional, Cercopithecidae. Summed up:
as §1

The subject of test [10] is Rhesus monkey. The test is described as follows: In vivo effect on mean arterial pressure(peak deltaMAP) in sodium deficient rhesus monkeys after iv administration (dose 0.43 mg/kg). Type of test: functional, Cercopithecidae, Artery. Summed up:
as §1

For test [11], the system named is Rhesus monkey. The test is described as follows: Half life of hypotensive effect in sodium deficient rhesus monkeys after iv administration (dose 0.43 mg/kg). The conditions noted are these: Cercopithecidae. Also on record: dose 0.43 mg/kg. Type of test: functional, organism-based. The method in brief:
as §1

Test [12] concerns the target T2, Renin (Homo sapiens). The test is described as follows: In vivo inhibition of plasma renin activity in sodium deficient rhesus monkeys after iv administration (dose 0.43 mg/kg, determined at peak deltaMAP). Type of test: functional, organism-based. Also on record: dose 0.43 mg/kg. The conditions noted are these: Cercopithecidae, target entry is the homologue from another species, at 0.43 mg/kg. Summed up:
as §2

Test [13] concerns the target T2, Renin (Homo sapiens). The following applies: Cercopithecidae; at 0.99 mg/kg.
Test [14] has as its system Rhesus monkey. Nature of the test: In vivo effect on heart rate(peak deltaHR) in sodium deficient rhesus monkeys after iv administration (dose 0.99 mg/kg). Type of test: functional, Cercopithecidae. Summed up: as §1
Test [15] deals with Rhesus monkey. The test is described as follows: Half life of hypotensive effect in sodium deficient rhesus monkeys after iv administration (dose 0.99 mg/kg). Type of test: functional, organism-based. Also on record: dose 0.99 mg/kg. The conditions noted are these: Cercopithecidae. Summed up: as §1
In test [16] the test system is Rhesus monkey. Nature of the test: In vivo effect on mean arterial pressure(peak deltaMAP) in sodium deficient rhesus monkeys after iv administration (dose 0.99 mg/kg). Type of test: functional, Cercopithecidae, Artery. The method in brief:
as §1

Consider `CC(C)(C)OC(=O)N[C@@H](Cc1ccccc1)C(=O)N[C@@H](Cc1cnc[nH]1)C(=O)N[C@@H](CC1CCCCC1)[C@@H](O)CSCC(=O)NCCN1CCOCC1`, for which the IC50 – broadly, the concentration that gives 50% inhibition – at Renin was 40 nM.
At Renin, `CC(C)(C)OC(=O)N[C@@H](Cc1ccccc1)C(=O)N[C@@H](Cc1cnc[nH]1)C(=O)N[C@@H](CC1CCCCC1)[C@@H](O)C[S+]([O-])CC(=O)NCCN1CCOCC1` (stereo partly specified) displayed an IC50 of 19 nM.
With `CC(C)(C)OC(=O)N[C@@H](Cc1ccccc1)C(=O)N[C@@H](Cc1c[nH]cn1)C(=O)N[C@@H](CC1CCCCC1)[C@@H](O)CS(=O)(=O)CC(=O)NC1C[N+]2([O-])CCC1CC2` (stereo partly specified), inhibition against Renin was half-maximal at 4.2 nM (IC50).
As to `CC(C)(C)OC(=O)N[C@@H](Cc1ccccc1)C(=O)N[C@@H](Cc1c[nH]cn1)C(=O)N[C@@H](CC1CCCCC1)[C@@H](O)CS(=O)(=O)CC(=O)NCCN1CCOCC1`, the “Peak deltaHR” value in the test with Rhesus monkey [1] was -18 beats min-1. Moreover, the inhibition (as a rule, how much of the control response was suppressed) against Renin (Homo sapiens) [2] came to 88%. Moreover, the “Peak deltaMAP” value in the test on Rhesus monkey [3] was -15 mmHg. In the test with Rhesus monkey [4], this compound registered a T1/2 of under 10 min.
Turning to `CC(C)(C)OC(=O)N[C@@H](Cc1ccccc1)C(=O)N[C@@H](Cc1c[nH]cn1)C(=O)N[C@@H](CC1CCCCC1)[C@@H](O)CSc1nnnn1CCc1ccncc1`, the “Peak deltaMAP” value in the test with Rhesus monkey [5] is given as -22 mmHg. Further, the “Peak deltaHR” value with Rhesus monkey [6] is 1 beats min-1. For the same compound, in the test with Rhesus monkey [7], the T1/2 is under 10 min. The same compound yielded an inhibition at Renin (Homo sapiens) [8] of 95%.
In the case of `CC(C)(C)OC(=O)N[C@@H](Cc1ccccc1)C(=O)N[C@@H](Cc1c[nH]cn1)C(=O)N[C@@H](CC1CCCCC1)[C@@H](O)CSCC(=O)NCCN1CCOCC1`, the “Peak deltaHR” value in the test with Rhesus monkey [9] is -26 beats min-1. In the test on Rhesus monkey [10], the “Peak deltaMAP” value is listed as -20.5 mmHg. Besides, the T1/2 in the test on Rhesus monkey [11] is under 10 min. On Renin (Homo sapiens) [12], the inhibition is 90%.
Take `CC(C)(C)OC(=O)N[C@@H](Cc1ccccc1)C(=O)N[C@@H](Cc1cnc[nH]1)C(=O)N[C@@H](CC1CCCCC1)[C@@H](O)CSCC(=O)NCc1ccncc1`: the IC50 against Renin is 92 nM.
As to `CC(C)(C)OC(=O)N[C@@H](Cc1ccccc1)C(=O)N[C@@H](Cc1c[nH]cn1)C(=O)N[C@@H](CC1CCCCC1)[C@@H](O)CSCC(=O)NCc1ccncc1`, the inhibition at Renin (Homo sapiens) [13] turned out to be 88%. The “Peak deltaHR” value in the test on Rhesus monkey [14] is given as -26 beats min-1. In the test on Rhesus monkey [15], this compound yielded a T1/2 of under 10 min. For the same compound, in the test on Rhesus monkey [16], the “Peak deltaMAP” value was -16 mmHg.
As to `CN1CCN(C(=O)CS(=O)(=O)C[C@H](O)[C@H](CC2CCCCC2)NC(=O)[C@H](Cc2c[nH]cn2)NC(=O)[C@H](Cc2ccccc2)NC(=O)OC(C)(C)C)CC1`, on Renin, the IC50 was found to be 20 nM.

The values are drawn from ChEMBL document CHEMBL1125495, “Inhibitors of human renin with C-termini derived from amides and esters of alpha-mercaptoalkanoic acids” (J Med Chem, 1992).
